High-throughput results as filed in PubChem BioAssay.
Runt-CBFb FRET: inhibitors of human RUNX1 Runt domain binding to CBFb; AID 1496; hit rate 0.46% among 220,000; inhibition, % at 20 µM; Cerulean-Runt/Venus-CBFb FRET ratio 530/480, 1 h; Q01196+Q13951;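 active = inhibition over about 50% at 20 µM in the single-dose screen, limit read from the data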;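 also: 0% = DMSO wells and 100% = excess unlabeled CBFb competitor control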
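Buffer or medium: Tris pH 7.5 buffer with BSA. Assay system: Cerulean-labeled Runt domain protein. Amount: each fluorescent fusion protein 100 nM. Read-out basis: loss of energy transfer signal. Incubation: 1 h compound exposure, room temperature. Probe or stimulus: Venus-CBFb binding partner, 100 nM. Detection: FRET, excitation 422 nm, emission at 530 and 480 nm.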
Runt-SMMHC FRET: blocks binding of human RUNX1 Runt domain to CBFb-SMMHC. hit rate 0.74% among 220,000. AID 1434. Cerulean-Runt/Venus-CBFb-SMMHC FRET ratio 530/480, 1 h. inhibition, % at 20 µM;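 active = mean inhibition across duplicate retests at 20 µM reaching about 50%, limit read from the data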;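 also: 0% = DMSO wells and 100% = wells with excess untagged CBFb-SMMHC; inhibitors lower the FRET ratio by blocking Runt binding to CBFb-SMMHC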
RBBP9 inh: human RBBP9 hydrolase inhibition; AID 1515; recombinant RBBP9, FP-Rh probe fluorescence polarization; O75884; hit rate 0.2% among 220,000; inhibition, % at 7.94 µM;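 active = inhibition above the campaign mean of all tested compounds plus 3 SD, cut at about 14% in these data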;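 also: plate controls were DMSO wells with RBBP9 for no effect and wells lacking RBBP9 protein for full effect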
Target sequence (O75884 whole entry, looked up): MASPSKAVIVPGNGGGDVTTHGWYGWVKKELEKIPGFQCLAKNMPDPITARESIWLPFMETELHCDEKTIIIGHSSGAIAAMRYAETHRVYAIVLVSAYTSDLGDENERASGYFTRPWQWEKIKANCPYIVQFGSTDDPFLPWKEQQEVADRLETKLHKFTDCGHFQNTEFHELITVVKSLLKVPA
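Test system: recombinant human RBBP9; Timing: 30 min then 45 min, 25 °C; Detection: fluorescence polarization; Control set: RBBP9 with DMSO as uninhibited control, no-protein wells as full inhibition; Compound dosing: one concentration, 7.94 µM nominal, 0.794% DMSO; Probe or stimulus: FP-Rh activity-based probe, 375 nM before mixing.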
Hck-Nef inh: blocks Nef-activated human Hck kinase. P08631. inhibition, % at 20 µM. hit rate 0.68% among 220,000. Recombinant Hck-YEEI plus Nef, Z-Lyte FRET kinase assay;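 active = Hck-Nef kinase inhibition above about 50%, limit read from the data; inactive = inhibition below that limit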;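 also: 0% = DMSO with Hck plus Nef and 100% = Hck alone without Nef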
PfM18AAP inh-1: PfM18AAP enzyme inhibition; hit rate 1.2% among 290,000; recombinant PfM18AAP, H-Glu-NHMec fluorogenic cleavage; AID 1822; inhibition, % at 7.35 µM;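 active = inhibition above the campaign mean inhibition over all tested compounds plus 3 SD, cut at about 28% in these data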;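 also: 0% = plate median of test compound wells and 100% = 2 mM ZnCl2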
RanGTP-Imp inh: inhibitors of RanGTP-importin-beta interaction, primary screen, biochemical, FRET, CFP-Ran, YFP-importin-beta, homogeneous; cell-free CFP-Ran/YFP-importin-beta FRET ratio; inhibition, % (no concentration beside the values); hit rate 1.1% among 300,000; AID 2216;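 active = more than half of the replicate wells show a fall in the fluorescence ratio signal beyond about 16%, limit read from the data, passing the limit was not always enough; inconclusive = exactly half of the replicate wells pass the set limit; inactive = fewer than half of replicates pass the limit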;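 also: 0% = DMSO wells and 100% = Ran loaded with GDP instead of GTP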
PfM18AAP inh-2: confirmation of Plasmodium falciparum M18 aspartyl aminopeptidase inhibitors. shares compounds with PfM18AAP inh-1. recombinant PfM18AAP, H-Glu-NHMec fluorogenic cleavage. inhibition, % at 7.35 µM. hit rate 28% among 2,400;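 active = mean inhibition over replicate wells above the hit cutoff set for the earlier primary screen, cut at about 29% in these data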;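 also: 0% = median of test compound wells and 100% = 2 mM ZnCl2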
CTSL1 confirm: counter-screen for PFM18AAP inhibitors: confirmation of human cathepsin L inhibitors | shares compounds with PfM18AAP inh-1 | purified cathepsin L1, Z-Leu-Arg-MCA fluorescence | inhibition, % at 5.96 µM | 2,400 tested, under 10 active;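 active = average inhibition across replicates above the hit cutoff set in the earlier primary screen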;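 also: 0% = median of test compound wells and 100% = Z-Phe-Ala-diazomethylketone 1 µM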
Target sequence (P07711 whole entry, looked up): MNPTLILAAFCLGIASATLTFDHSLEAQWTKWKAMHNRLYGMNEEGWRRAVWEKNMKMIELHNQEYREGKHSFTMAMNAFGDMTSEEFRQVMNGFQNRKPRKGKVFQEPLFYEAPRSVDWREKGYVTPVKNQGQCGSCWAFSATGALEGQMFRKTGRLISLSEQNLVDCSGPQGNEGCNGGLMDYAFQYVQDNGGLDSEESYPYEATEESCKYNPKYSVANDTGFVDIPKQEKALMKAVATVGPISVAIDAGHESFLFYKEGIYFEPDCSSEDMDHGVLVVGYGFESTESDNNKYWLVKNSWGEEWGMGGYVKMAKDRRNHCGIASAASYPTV
Active calls of the source: *; ? = inconclusive; . = no result shown. Compounds with a hit are over-represented: about 2.9% of the library has one in this group of screens.

SMILES	Runt-CBFb FRET	Runt-SMMHC FRET	RBBP9 inh	Hck-Nef inh	PfM18AAP inh-1	RanGTP-Imp inh	PfM18AAP inh-2	CTSL1 confirm
N#Cc1c(-c2ccc(Cl)cc2)cc(-c2cccs2)nc1SCC(=O)O	.	.	.	.	36*	2	-2	-2
COc1cccc(NC(=O)c2cc3cccc(OC)c3o/c2=N\O)c1	.	.	.	.	51*	6	17	-1
Oc1ccc(/C=N/Nc2cc(N3CCCC3)nc(N3CCCC3)n2)cc1O	6	-4	-5	10	40*	-1	27	4
CCOc1ccccc1N1CCN(C(=O)c2cc3cc(OC)ccc3[nH]2)CC1	.	.	.	.	7	-2	.	.
NNC(=O)CNS(=O)(=O)c1ccc([N+](=O)[O-])cc1	1	1	-2	11	35*	3	-3	0
CC(Oc1cc2oc(=O)cc(-c3ccccc3)c2cc1Cl)C(=O)NCC1CCC(C(=O)O)CC1 (stereo unspecified)	.	.	.	.	2	6	.	.
COc1cc(/C=N/Nc2ccccc2C(F)(F)F)ccc1O	1	4	-4	10	39*	-4	-13	0
O=c1oc(Nc2ccccc2Cl)nc2ccccc12	3	4	-8	14	-2	1	.	.
COc1ccc(-c2cn(-c3ccc(C)c(C)c3)c(=S)[nH]2)cc1OC	.	.	.	.	32*	6	6	-2
CCN(CC)c1ccc(N=CN2CCOCC2)cc1	.	.	.	.	34*	-2	-28	0
CCCNC(=O)N1CCC(c2nc3ccccc3s2)CC1	.	.	.	.	3	-5	.	.
COc1ccc(C2c3ccc(O)cc3Oc3ncn4nc(-c5ccccn5)nc4c32)cc1OC (stereo unspecified)	18	28	-13	24	12	7	.	.
Cc1cc2ccccc2c(=O)[nH]1	-1	1	-5	-2	-6	2	.	.
O=C1c2ccccc2C(=O)N1/N=C/c1ccc(O)c(O)c1	4	22	-9	4	57*	-1	68*	5
CCC1CCC2(CC1)NNC(=S)NN2	8	8	-3	-1	35*	0	39*	0
Cc1cc(OCC(=O)Nn2cnnc2)c(C)cc1Br	1	1	-6	-1	46*	0	55*	-2
O=c1[nH]cccc1-c1nc2ccccc2[nH]1	.	.	.	.	6	1	.	.
Cc1ccc(S(=O)(=O)N2CC3CCCC2C3)cc1 (stereo unspecified)	0	-8	-9	12	8	-3	.	.
O=C1N=c2ccccc2=C1c1sc(Nc2cccc(O)c2)nc1O	.	.	.	.	-1	-2	.	.
N#CC1=C(N)C(C#N)(C#N)[C@H](c2ccncc2)[C@H]2CC3(CC=C12)OCCO3	-8	-12	-12	1	17	-26	.	.
CC(=O)N1CCN(CC(=O)Nc2cc([N+](=O)[O-])ccc2Cl)CC1	-3	0	-5	7	2	.	.	.
Clc1ccsc1-c1ccnc(-n2cccc2)n1	40	16	-9	-4	-4	0	.	.
CCCCN(C(=O)c1oc2ccc(OCC)cc2c1C)c1c(N)n(CC(C)C)c(=O)[nH]c1=O	.	.	.	.	.	-1	.	.
Cc1ccccc1NC(=O)c1sc2nc(N3CCOCC3)c3c(c2c1N)CCCC3	.	.	.	.	41*	5	26	3
CC(=O)C1=C(C)Nc2cc(C(F)(F)F)ccc2S1	35	49	-6	-2	36*	5	-4	-1
SMILES	Runt-CBFb FRET	Runt-SMMHC FRET	RBBP9 inh	Hck-Nef inh	PfM18AAP inh-1	RanGTP-Imp inh	PfM18AAP inh-2	CTSL1 confirm
Cc1ccc(C(=O)N2CCN(C34CC5CC(CC(C5)C3)C4)CC2)o1	.	.	.	.	3	.	.	.
COC(=O)c1cc(NC(=S)NC(=O)c2ccccc2)ccc1N1CCOCC1	.	.	.	.	3	-4	.	.
N#Cc1c(Nc2ccccc2)c(/C=N/N=C/c2ccccc2)c[nH]c1=O	1	1	0	2	-6	6	.	.
Nc1ncc(S(=O)(=O)c2ccc(Cl)cc2)c(N)n1	.	.	.	.	-13	2	.	.
O=C(NCC1CCCO1)c1ccc2c(c1)N(Cc1ccccc1)C(=O)CS2=O (stereo unspecified)	2	1	-4	-1	42*	1	-63	-5
CC(C)c1ccc(N2C(=O)C(Cl)=C(N3CCOCC3)C2=O)cc1	.	.	.	.	38*	-6	-28	-1
COc1ccccc1OCCN(C#N)c1nc(N(C)C)nc(N(C)C)n1	-4	1	0	28	-3	2	.	.
N#Cc1c(Nc2ccccc2)sc(C(=O)c2ccccc2)c1N	1	-1	0	-1	0	1	.	.
COc1ccccc1C1C2=C(N=c3s/c(=C/c4cccc(OCC(=O)O)c4)c(=O)n31)c1ccccc1CC2 (stereo unspecified)	-1	-10	-15	22	36*	.	-33	-2
Nc1nncn1C(=O)CCc1ccccc1	1	-7	7	0	72*	8	49*	-3
COc1cccc2c(N/N=C/c3ccc(O)c(O)c3)cc(C)nc12	.	.	.	.	56*	-2	32*	-1
O=C(CNC(=O)c1ccco1)OCC(=O)c1ccc([N+](=O)[O-])cc1	.	.	.	.	40*	2	-4	0
Cc1ccc(S(=O)(=O)N2CCN(C(=O)c3cc(S(=O)(=O)N(C)C)ccc3N3CCCC3)CC2)cc1	.	.	.	.	.	6	.	.
Oc1ccc(-c2csc(Nc3cccc4ccccc34)n2)cc1O	.	.	.	.	55*	-3	25	-13
Cc1nc(SCc2ccc(O)c([N+](=O)[O-])c2)c([N+](=O)[O-])[nH]1	46	9	9	-3	47*	0	-3	3
CC(=O)c1ccc(NC(=O)/C(=C\c2ccc(F)cc2)NC(=O)c2ccco2)cc1	.	.	.	.	0	-1	.	.
O=C(CSc1ncccn1)Nc1ncc(C(F)(F)F)cc1Cl	10	-1	5	-16	13	-2	.	.
O=C1CSC(=S)N1/N=C/c1c(F)cccc1F	.	.	.	.	37*	3	-4	2
CCOc1ccc2oc(C(=O)N(CC)CC(=O)Nc3c(F)cccc3F)c(C)c2c1	.	.	.	.	.	-3	.	.
COc1ccc(/C=C(\NC(=O)c2ccc(C)cc2)C(=O)NCCCN2CCOCC2)cc1OC	.	.	.	.	-6	1	.	.
Nc1[nH]n(-c2ccccc2)c(=O)c1N=Nc1ccccc1	-1	-1	3	-5	7	-2	.	.
N#C/C(=C\c1ccc(O)c(O)c1)C(=O)N1CCCC1	7	6	-2	-27	56*	3	21	3
